# Key:
# [1] = Tmax in Sprague-Dawley rat at 10 mg/kg, po administered as single dose; type: ADME, organism-based; details: in vivo
# Procedure, shortened: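 Male Sprague-Dawley rats (n=3), single dose. IV 2 mg/kg in 1% DMA/9% Cremophor/90% saline; PO 10 mg/kg in 0.5% CMC-Na. For one compound, IV 10 mg/kg in DMSO/Tween 80/PEG40 and PO 10 mg/kg in 10% DMSO/5% Tween 80/85% saline.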
# [2] = Selectivity ratio of IC50 for human SNU16 cells to IC50 for human EBC1 cells; type: ADME, cell-based; details: snu-16
# [3] = Selectivity ratio of IC50 for human SNU16 cells to IC50 for human MKN45 cells; type: ADME, cell-based; details: snu-16
# [4] = Selectivity ratio of IC50 for human SNU1 cells to IC50 for mouse BAF3 cells expressing TPR-MET; type: ADME, cell-based
# [5] = molecular target: Vascular endothelial growth factor receptor 2 (Homo sapiens) (UniProt P35968); assay: Inhibition of recombinant KDR (unknown origin) using poly (Glu, Tyr) 4:1 as substrate at 1000 nM incubated for 60 mins by ELISA relative to control
# Sequence of Vascular endothelial growth factor receptor 2 (Homo sapiens) (P35968 whole entry): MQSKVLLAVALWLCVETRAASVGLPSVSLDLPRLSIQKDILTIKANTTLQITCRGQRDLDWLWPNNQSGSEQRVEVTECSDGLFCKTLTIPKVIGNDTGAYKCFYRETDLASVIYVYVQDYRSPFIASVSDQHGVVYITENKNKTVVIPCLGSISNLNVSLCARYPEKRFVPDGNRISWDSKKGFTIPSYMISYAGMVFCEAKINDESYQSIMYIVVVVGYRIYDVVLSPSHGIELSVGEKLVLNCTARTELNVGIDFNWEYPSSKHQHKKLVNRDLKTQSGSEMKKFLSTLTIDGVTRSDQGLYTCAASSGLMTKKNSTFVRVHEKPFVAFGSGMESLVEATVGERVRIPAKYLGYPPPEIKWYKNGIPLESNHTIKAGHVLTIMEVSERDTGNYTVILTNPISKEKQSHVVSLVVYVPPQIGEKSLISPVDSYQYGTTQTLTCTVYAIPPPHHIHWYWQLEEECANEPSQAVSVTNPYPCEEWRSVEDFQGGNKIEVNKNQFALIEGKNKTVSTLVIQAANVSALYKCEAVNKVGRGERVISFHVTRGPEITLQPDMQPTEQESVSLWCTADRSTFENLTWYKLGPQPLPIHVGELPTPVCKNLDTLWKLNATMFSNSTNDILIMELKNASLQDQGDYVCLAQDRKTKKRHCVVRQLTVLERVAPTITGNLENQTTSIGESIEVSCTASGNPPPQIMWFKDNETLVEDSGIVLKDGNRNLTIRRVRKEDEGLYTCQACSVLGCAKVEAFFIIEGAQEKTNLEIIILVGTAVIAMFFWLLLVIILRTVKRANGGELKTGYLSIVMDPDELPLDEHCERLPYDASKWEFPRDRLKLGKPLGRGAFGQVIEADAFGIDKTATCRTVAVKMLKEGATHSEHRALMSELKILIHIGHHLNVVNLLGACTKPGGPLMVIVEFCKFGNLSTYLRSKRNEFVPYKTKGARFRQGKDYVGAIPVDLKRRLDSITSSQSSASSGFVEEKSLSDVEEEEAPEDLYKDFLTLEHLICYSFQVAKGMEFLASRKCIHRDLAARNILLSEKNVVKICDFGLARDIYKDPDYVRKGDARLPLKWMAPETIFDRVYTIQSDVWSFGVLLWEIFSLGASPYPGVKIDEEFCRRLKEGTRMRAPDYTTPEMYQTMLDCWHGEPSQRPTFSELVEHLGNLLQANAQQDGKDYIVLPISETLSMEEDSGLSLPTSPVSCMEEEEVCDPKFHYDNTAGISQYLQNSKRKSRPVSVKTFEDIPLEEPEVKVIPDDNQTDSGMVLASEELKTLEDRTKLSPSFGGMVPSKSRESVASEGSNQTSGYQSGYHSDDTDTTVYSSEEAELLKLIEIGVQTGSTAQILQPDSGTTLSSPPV
# Procedure, shortened: (§1)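 Recombinant tyrosine kinases assayed on wells precoated with poly(Glu,Tyr)4:1 (20 µg/mL). ATP 10 µmol/L in HEPES pH 7.4 buffer with MgCl2, MnCl2, Na3VO4 and DTT; compound in 1% DMSO, 1% DMSO as control. Reaction 60 min at 37 °C. Phosphotyrosine detected with PY99 and HRP anti-mouse, o-phenylenediamine, A490. Inhibition % relative to control; two experiments.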
# [6] = molecular target: Mast/stem cell growth factor receptor Kit (Homo sapiens) (UniProt P10721); assay: Inhibition of recombinant c-Kit (unknown origin) using poly (Glu, Tyr) 4:1 as substrate at 1000 nM incubated for 60 mins by ELISA relative to control; procedure, shortened: as §1
# Sequence of Mast/stem cell growth factor receptor Kit (Homo sapiens) (P10721 whole entry): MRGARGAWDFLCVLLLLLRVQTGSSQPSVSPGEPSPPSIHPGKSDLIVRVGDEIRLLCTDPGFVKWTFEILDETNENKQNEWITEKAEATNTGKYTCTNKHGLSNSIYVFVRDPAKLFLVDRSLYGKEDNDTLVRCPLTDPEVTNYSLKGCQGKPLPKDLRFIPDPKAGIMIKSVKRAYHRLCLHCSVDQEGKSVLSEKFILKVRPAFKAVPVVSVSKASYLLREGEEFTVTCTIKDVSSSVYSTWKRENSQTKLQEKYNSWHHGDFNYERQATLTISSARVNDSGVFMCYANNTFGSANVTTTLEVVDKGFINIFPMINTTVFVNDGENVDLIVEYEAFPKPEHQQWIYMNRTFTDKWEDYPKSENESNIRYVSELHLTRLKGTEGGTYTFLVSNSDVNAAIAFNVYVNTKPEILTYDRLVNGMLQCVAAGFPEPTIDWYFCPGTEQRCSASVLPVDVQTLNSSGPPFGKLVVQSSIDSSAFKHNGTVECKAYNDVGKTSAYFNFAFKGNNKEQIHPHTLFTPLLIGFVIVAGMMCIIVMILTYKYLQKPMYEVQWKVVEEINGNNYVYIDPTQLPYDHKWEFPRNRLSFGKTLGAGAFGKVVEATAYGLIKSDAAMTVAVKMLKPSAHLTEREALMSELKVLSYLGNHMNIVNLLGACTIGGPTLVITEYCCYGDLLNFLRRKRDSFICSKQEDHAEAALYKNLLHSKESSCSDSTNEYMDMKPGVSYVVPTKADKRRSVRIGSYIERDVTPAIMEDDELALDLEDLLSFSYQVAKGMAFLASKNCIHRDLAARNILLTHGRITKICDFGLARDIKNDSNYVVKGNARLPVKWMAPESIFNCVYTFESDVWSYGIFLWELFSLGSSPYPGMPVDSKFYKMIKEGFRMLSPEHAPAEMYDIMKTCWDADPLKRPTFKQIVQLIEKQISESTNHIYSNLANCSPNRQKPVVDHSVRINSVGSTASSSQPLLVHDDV
# [7] = molecular target: Proto-oncogene tyrosine-protein kinase Src (Homo sapiens) (UniProt P12931); assay: Inhibition of recombinant c-Src (unknown origin) using poly (Glu, Tyr) 4:1 as substrate at 1000 nM incubated for 60 mins by ELISA relative to control; procedure, shortened: as §1
# Sequence of Proto-oncogene tyrosine-protein kinase Src (Homo sapiens) (P12931 2-536 limits assumed): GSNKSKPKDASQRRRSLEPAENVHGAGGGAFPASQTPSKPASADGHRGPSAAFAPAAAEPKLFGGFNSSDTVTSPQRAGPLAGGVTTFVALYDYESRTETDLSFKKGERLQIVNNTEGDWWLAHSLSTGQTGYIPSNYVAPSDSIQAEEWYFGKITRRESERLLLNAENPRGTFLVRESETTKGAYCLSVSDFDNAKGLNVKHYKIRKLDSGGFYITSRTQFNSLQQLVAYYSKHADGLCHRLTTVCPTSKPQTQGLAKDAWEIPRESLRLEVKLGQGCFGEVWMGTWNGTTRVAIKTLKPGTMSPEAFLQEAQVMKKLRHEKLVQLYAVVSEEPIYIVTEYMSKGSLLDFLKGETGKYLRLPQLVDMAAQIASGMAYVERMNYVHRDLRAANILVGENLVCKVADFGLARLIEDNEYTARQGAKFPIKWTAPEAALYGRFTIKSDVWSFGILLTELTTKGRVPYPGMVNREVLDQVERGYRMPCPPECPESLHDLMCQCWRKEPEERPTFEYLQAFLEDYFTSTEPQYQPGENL
# [8] = molecular target: Tyrosine-protein kinase ABL1 (Homo sapiens) (UniProt P00519); assay: Inhibition of recombinant ABL (unknown origin) using poly (Glu, Tyr) 4:1 as substrate at 1000 nM incubated for 60 mins by ELISA relative to control; procedure, shortened: as §1
# NCI-H1299 = assay: Antiproliferative activity against human NCI-H1299 cells after 72 hrs by SRB or MTT assay; type: functional, cell-based; details: NCI-H1299, 72 h
# Procedure, shortened: (§2)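 Cells seeded, exposed next day to a range of concentrations for 72 h. Growth read by sulforhodamine B or MTT. IC50 from four-parameter concentration-response fit. Each concentration tested at least in triplicate, with at least 2 experiments.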
# NCI-H226 = assay: Antiproliferative activity against human NCI-H226 cells after 72 hrs by SRB or MTT assay; type: functional, cell-based; details: NCI-H226, 72 h; procedure, shortened: as §2
# NCI-H661 = assay: Antiproliferative activity against human NCI-H661 cells after 72 hrs by SRB or MTT assay; type: functional, cell-based; details: NCI-H661, 72 h; procedure, shortened: as §2
# [9] = Antiproliferative activity against human BGC823 cells after 72 hrs by SRB or MTT assay; type: functional, cell-based; details: BGC-823, 72 h; procedure, shortened: as §2
# SNU1 = assay: Antiproliferative activity against human SNU1 cells after 72 hrs by SRB or MTT assay; type: functional, cell-based; details: SNU1, 72 h; procedure, shortened: as §2
# [10] = molecular target: Hepatocyte growth factor receptor (Canis lupus familiaris) (UniProt Q75ZY9); assay: Inhibition of c-Met in MDCK cells assessed as inhibition of HGF-induced cell scattering after 24 hrs by crystal violet staining based microscopic analysis
# Sequence of Hepatocyte growth factor receptor (Canis lupus familiaris) (Q75ZY9 whole entry): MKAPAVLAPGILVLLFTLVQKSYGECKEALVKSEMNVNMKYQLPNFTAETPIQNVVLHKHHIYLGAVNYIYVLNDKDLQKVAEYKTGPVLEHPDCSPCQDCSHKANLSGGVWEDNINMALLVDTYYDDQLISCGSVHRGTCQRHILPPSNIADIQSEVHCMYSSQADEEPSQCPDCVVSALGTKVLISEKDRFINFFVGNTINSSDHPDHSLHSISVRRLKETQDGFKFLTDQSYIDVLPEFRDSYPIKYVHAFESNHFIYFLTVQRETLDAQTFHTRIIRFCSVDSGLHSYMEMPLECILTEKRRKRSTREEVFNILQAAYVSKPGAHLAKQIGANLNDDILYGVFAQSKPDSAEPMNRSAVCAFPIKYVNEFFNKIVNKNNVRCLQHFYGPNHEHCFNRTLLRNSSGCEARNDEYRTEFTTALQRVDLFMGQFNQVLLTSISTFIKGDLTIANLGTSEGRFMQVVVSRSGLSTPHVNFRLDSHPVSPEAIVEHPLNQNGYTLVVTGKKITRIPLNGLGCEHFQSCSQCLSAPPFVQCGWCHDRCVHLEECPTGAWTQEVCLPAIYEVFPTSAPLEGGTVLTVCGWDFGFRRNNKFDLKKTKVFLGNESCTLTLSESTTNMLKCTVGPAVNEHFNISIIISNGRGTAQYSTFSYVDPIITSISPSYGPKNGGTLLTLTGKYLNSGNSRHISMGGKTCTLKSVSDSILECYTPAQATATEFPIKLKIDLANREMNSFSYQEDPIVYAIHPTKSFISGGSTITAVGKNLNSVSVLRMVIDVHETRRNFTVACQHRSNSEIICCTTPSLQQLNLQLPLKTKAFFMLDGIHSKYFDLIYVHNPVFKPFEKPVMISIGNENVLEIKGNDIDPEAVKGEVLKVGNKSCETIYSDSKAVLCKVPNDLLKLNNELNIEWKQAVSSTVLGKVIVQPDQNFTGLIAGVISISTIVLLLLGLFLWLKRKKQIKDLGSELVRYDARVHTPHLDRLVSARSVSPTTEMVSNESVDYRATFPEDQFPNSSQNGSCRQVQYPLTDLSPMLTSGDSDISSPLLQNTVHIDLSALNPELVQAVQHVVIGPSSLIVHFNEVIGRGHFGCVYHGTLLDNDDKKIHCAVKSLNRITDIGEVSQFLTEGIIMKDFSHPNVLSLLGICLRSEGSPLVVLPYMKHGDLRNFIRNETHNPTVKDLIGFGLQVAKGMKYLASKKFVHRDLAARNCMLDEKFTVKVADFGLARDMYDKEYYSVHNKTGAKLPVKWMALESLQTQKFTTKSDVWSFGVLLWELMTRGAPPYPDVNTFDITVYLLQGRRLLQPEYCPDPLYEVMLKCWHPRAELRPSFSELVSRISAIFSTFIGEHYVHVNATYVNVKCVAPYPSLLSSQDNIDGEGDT
# Procedure, shortened: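 MDCK cells, 1.5×10^3 per well, grown overnight, then given increasing compound concentrations plus HGF (100 ng/mL). Incubated 24 h at 37 °C, 5% CO2. Fixed in 4% paraformaldehyde 15 min, stained with 0.2% crystal violet and imaged by microscopy. Three independent experiments.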
# [11] = Antitumor activity against human EBC1 cells xenografted in athymic nude mouse assessed as tumor growth inhibition at 6.25 mg/kg, po bid for 21 days measured twice a week during compound dosing relative to control; type: functional; details: EBC-1, po, 504 h, read-out: TGI
# Procedure, shortened: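 Nude mice bearing s.c. tumours. Cells were first grown s.c. to 700–800 mm³, then 1.5 mm³ fragments were transplanted s.c. into the right flank. Mice were randomised at 100–200 mm³ (n=6 treated, n=12 vehicle) and dosed orally twice daily for 21 days. Caliper measurement twice weekly; TV = length×width²/2. TGI taken on the final day versus vehicle; Student's t test.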
# [12] = Selectivity ratio of IC50 for human PANC1 cells to IC50 for human MKN45 cells; type: ADME, cell-based; details: panc-1
# Procedure, shortened: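 Each cell line was seeded in 96-well plates, then exposed the next day to a range of compound concentrations for 72 h. Growth was read by SRB or MTT assay, and IC50 was fitted by a four-parameter concentration-response curve. Each concentration was run at least in triplicate, in at least 2 experiments. BaF3/TPR-Met are murine pre-B BaF3 cells transfected with TPR-MET cDNA and selected in puromycin.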
# [13] = Selectivity ratio of IC50 for human Bel7404 cells to IC50 for mouse BAF3 cells expressing TPR-MET; type: ADME, cell-based
# Procedure, shortened: (§3)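 Both IC50s in each ratio come from one proliferation assay. Cells were seeded and exposed the next day to a range of concentrations for 72 h, then read by SRB or MTT. IC50s were fitted by four-parameter concentration–response, with each concentration at least in triplicate and at least 2 experiments. BaF3/TPR-Met is murine pre-B BaF3 transfected with TPR-MET and puromycin-selected.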
# [14] = Selectivity ratio of IC50 for human NCI-HCC827 cells to IC50 for human MKN45 cells; type: ADME, cell-based; details: mkn-45; procedure, shortened: as §3
# [15] = Selectivity ratio of IC50 for human NCI-H1299 cells to IC50 for human EBC1 cells; type: ADME, cell-based; procedure, shortened: as §3
# [16] = Selectivity ratio of IC50 for human NCI-H226 cells to IC50 for human MKN45 cells; type: ADME, cell-based; procedure, shortened: as §3
# [17] = Selectivity ratio of IC50 for human NCI-H661 cells to IC50 for human MKN45 cells; type: ADME, cell-based; details: mkn-45; procedure, shortened: as §3
# [18] = Selectivity ratio of IC50 for human MGC803 cells to IC50 for human MKN45 cells; type: ADME, cell-based; details: mgc-803; procedure, shortened: as §3
# [19] = Selectivity ratio of IC50 for human SPCA4 cells to IC50 for human MKN45 cells; type: ADME, cell-based, SPC-A4; details: SPCA4 cells versus MKN45 cells
# [20] = Selectivity ratio of IC50 for human SPCA4 cells to IC50 for mouse BAF3 cells expressing TPR-MET; type: ADME, cell-based; details: SPCA4 cells versus BAF3 cells expressing TPR-MET
structure (smiles),measurement,setting,value
Fc1ccc(-c2cnc3nnc(C(F)(F)c4ccc5ncccc5c4)n3n2)cc1,Tmax,[1],1 h
same,Ratio IC50,[2],10000
same,Ratio IC50,[3],10000
same,Ratio IC50,[4],10000
same,inhibition,[5],15.3%
same,inhibition,[6],32.1%
same,inhibition,[7],13.7%
same,inhibition,[8],14.9%
same,IC50,NCI-H1299,> 10 µM
same,IC50,NCI-H226,> 10 µM
same,IC50,NCI-H661,> 10 µM
same,IC50,[9],> 10 µM
same,IC50,SNU1,> 10 µM
same,inhibition,[10],Dose-dependent effect
same,inhibition in vivo at 6.25 mg/kg,[11],56.9%
same,Ratio IC50,[12],10000
same,Ratio IC50,[13],10000
same,Ratio IC50,[14],10000
same,Ratio IC50,[15],10000
same,Ratio IC50,[16],> 10000
same,Ratio IC50,[17],> 10000
same,Ratio IC50,[18],> 10000
same,selectivity ratio,[19],> 10000
same,selectivity ratio,[20],> 10000
